The target of experiment [1] is Human immunodeficiency virus type 1 protease (Human immunodeficiency virus 1, UniProt Q72874). Description: Inhibition of HIV aspartyl protease. The procedure, abridged:
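Assayed on purified HIV protease with a fluorescence rate readout (RFU/min). IC50 was taken from a dose–response curve. Ki came from fitting initial rates (200–600 s) to a tight-binding equation that accounts for protease concentration. Values are means of at least two experiments.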

The subject of experiment [2] is Human immunodeficiency virus 1. Description: Antiviral activity against HIV1 NL4-3 in MT4 cells. The settings on record: Human immunodeficiency virus 1, NL4-3, MT4. The class given is functional, organism-based. The essentials: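 Whole-cell cytopathic assay in MT-4 cells infected with the molecular clone HIV-1 NL4-3. EC50 is the mean of at least two experiments.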

The subject of experiment [3] is Human immunodeficiency virus 1. Description: Antiviral activity against HIV1 multi PI resistant strain 4596. The settings on record: Human immunodeficiency virus 1, 4596. The class given is functional, organism-based. The procedure, abridged:
(§1)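 EC50 values come from a whole-cell cytopathic anti-viral assay, reported as the mean of at least three experiments. For line 2, the multi-PI-resistant strain 4596 carries protease mutations 82T, 84V, 10R and 63P. For line 1, the saquinavir-resistant strain SaqR carries protease mutations 48V and 90M.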

Experiment [4] deals with Human immunodeficiency virus 1. As to the kind of experiment: Antiviral activity against HIV1 Saquinavir resistant strain SaqR. The class given is functional, organism-based. The settings on record: Human immunodeficiency virus 1, SaqR. The essentials: as §1

For the compound `CC(C)CN([C@H](CO)CCCCNC(=O)[C@@H](NC(=O)OC(C)(C)C)C(c1ccccc1)c1ccccc1)S(=O)(=O)c1ccc(N)cc1`, the midpoint of inhibition in experiment [1], the IC50, lay at 0.4 nM. Also, the EC50 (usually the concentration that produces a half-maximal response) in experiment [2] is 41 nM; in experiment [3], 290 nM.
On to `CC(C)CN([C@H](CO)CCCCNC(=O)[C@@H](NC(=O)c1ccncc1)C(c1ccccc1)c1ccccc1)S(=O)(=O)c1ccc(N)cc1`, for which, in experiment [1], 0.65 nM corresponded to half-maximal inhibition (IC50). The EC50 in experiment [2] is 32 nM; in experiment [3] it was 26 nM.
`CC(C)CN([C@H](CO)CCCCNC(=O)[C@@H](NC(=O)OCc1ccccn1)C(c1ccccc1)c1ccccc1)S(=O)(=O)c1ccc(N)cc1`: in experiment [1], the IC50 – broadly, the concentration that gives 50% inhibition – was 0.12 nM. In addition, the EC50 in experiment [2] turned out to be 17 nM; in experiment [3] it was 18 nM; in experiment [4], 14 nM.
`COC(=O)N[C@H](CCc1ccccc1)C(=O)NCCCC[C@@H](CO)N(CC(C)C)S(=O)(=O)c1ccc(N)cc1` registered an IC50 in experiment [1] of 40 nM. In experiment [2], this compound registered a concentration giving a half-maximal response (EC50) of 9000 nM.
Regarding `CC(C)CN([C@H](CO)CCCCNC(=O)[C@@H](NC(=O)c1ccccn1)C(c1ccccc1)c1ccccc1)S(=O)(=O)c1ccc(N)cc1`, the IC50 in experiment [1] amounted to 0.46 nM. Also, the half-maximal effective concentration (EC50) in experiment [2] was 68 nM; in experiment [3], 161 nM.
Turning to `CC(C)CN([C@H](CO)CCCCNC(=O)[C@@H](NC(=O)C1CC1)C(c1ccccc1)c1ccccc1)S(=O)(=O)c1ccc(N)cc1`, half-maximal inhibition in experiment [1] (IC50) was put at 0.43 nM. For the same compound, the EC50 in experiment [2] is 25 nM; in experiment [3], 46 nM; in experiment [4], 17 nM.
The compound `COC(=O)N[C@H](Cc1ccc2ccccc2c1)C(=O)NCCCC[C@@H](CO)N(CC(C)C)S(=O)(=O)c1ccc(N)cc1` came in with an IC50 in experiment [1] of 1.2 nM. In experiment [2], this compound had an EC50 of 258 nM.
Consider `CC(C)CN([C@H](CO)CCCCNC(=O)[C@@H](NC(=O)c1ncccc1O)C(c1ccccc1)c1ccccc1)S(=O)(=O)c1ccc(N)cc1`, for which inhibition in experiment [1] was half-maximal at 0.9 nM (IC50). Moreover, the EC50 worked out at 153 nM in experiment [2] and 186 nM in experiment [3].
`CC(C)CN([C@H](CO)CCCCNC(=O)[C@@H](NC(=O)OCc1ccncc1)C(c1ccccc1)c1ccccc1)S(=O)(=O)c1ccc(N)cc1` showed an IC50 in experiment [1] of 0.39 nM. Further, the EC50 in experiment [2] is 20 nM; in experiment [3], 13 nM; in experiment [4], 4 nM.
With `CC(=O)N[C@H](C(=O)NCCCC[C@@H](CO)N(CC(C)C)S(=O)(=O)c1ccc(N)cc1)C(c1ccccc1)c1ccccc1`, the IC50 in experiment [1] was determined as 1.5 nM. Moreover, the concentration for a half-maximal effect (EC50) in experiment [2] and in experiment [3] was 66 nM in each case.
In turn, `COC(=O)N[C@H](C(=O)NCCCC[C@H](CO)N(CC(C)C)S(=O)(=O)c1ccc(N)cc1)C(c1ccccc1)c1ccccc1` gave an IC50 in experiment [1] of 25 nM. The concentration giving a half-maximal response (EC50) in experiment [2] amounted to 3000 nM.
The corresponding values for `COC(=O)N[C@@H](C(=O)NCCCC[C@@H](CO)N(CC(C)C)S(=O)(=O)c1ccc(N)cc1)C(c1ccccc1)c1ccccc1` are 13 nM and 850 nM.
As to `CC(C)CN([C@H](CO)CCCCNC(=O)[C@@H](NC(=O)Cc1cccnc1)C(c1ccccc1)c1ccccc1)S(=O)(=O)c1ccc(N)cc1`, the concentration for half-maximal inhibition (IC50) in experiment [1] was 0.24 nM. In addition, the EC50 in experiment [2] came out at 194 nM; in experiment [3], 128 nM.
Consider `COC(=O)N[C@H](Cc1cccc2ccccc12)C(=O)NCCCC[C@@H](CO)N(CC(C)C)S(=O)(=O)c1ccc(N)cc1`, for which the half-maximal inhibitory concentration (IC50) in experiment [1] was found to be 1.2 nM. In experiment [2], the 50% effective concentration (EC50) turned out to be 120 nM.
In turn, `CC(C)CN([C@H](CO)CCCCNC(=O)[C@@H](NC(=O)C1CCCCC1)C(c1ccccc1)c1ccccc1)S(=O)(=O)c1ccc(N)cc1` displayed a 50% inhibitory concentration (IC50) in experiment [1] of less than 3.8 nM. The EC50 was 93 nM in experiment [2] and 186 nM in experiment [3].
In experiment [1], `CC(C)CN([C@H](CO)CCCCNC(=O)[C@@H](NC(=O)c1ccc(O)cc1)C(c1ccccc1)c1ccccc1)S(=O)(=O)c1ccc(N)cc1` yielded an IC50 of 0.53 nM. The concentration for a half-maximal effect (EC50) was 88 nM in experiment [2] and 34 nM in experiment [3].
The compound `CC(C)CN([C@H](CO)CCCCNC(=O)[C@@H](NC(=O)c1cccc(O)c1)C(c1ccccc1)c1ccccc1)S(=O)(=O)c1ccc(N)cc1` yielded an IC50 in experiment [1] of 0.4 nM. For the same compound, the half-maximal effective concentration (EC50) in experiment [2] came to 64 nM; in experiment [3], 30 nM.
`CC(C)CN([C@H](CO)CCCCNC(=O)[C@@H](N)C(c1ccccc1)c1ccccc1)S(=O)(=O)c1ccc(N)cc1`: in experiment [1], the half-inhibitory concentration (IC50) worked out at 0.5 nM. The EC50 in experiment [2] stood at 44 nM; in experiment [3], 43 nM.
In experiment [1], `Cc1ncccc1C(=O)N[C@H](C(=O)NCCCC[C@@H](CO)N(CC(C)C)S(=O)(=O)c1ccc(N)cc1)C(c1ccccc1)c1ccccc1` showed an IC50 of 0.4 nM. The 50% effective concentration (EC50) was 42 nM in experiment [2] and 36 nM in experiment [3].
`COC(=O)N[C@@H](C(=O)NCCCC[C@H](CO)N(CC(C)C)S(=O)(=O)c1ccc(N)cc1)C(c1ccccc1)c1ccccc1` yielded an IC50 in experiment [1] greater than 300 nM. For the same compound, the EC50 in experiment [2] was greater than 100000 nM.
As for `CC(C)CN([C@H](CO)CCCCNC(=O)[C@@H](NC(=O)c1cnccc1O)C(c1ccccc1)c1ccccc1)S(=O)(=O)c1ccc(N)cc1`, inhibition in experiment [1] was half-maximal at 0.5 nM (IC50).
Take `COc1cc(C(=O)N[C@@H](C(=O)NCCCC[C@@H](CO)N(CC(C)C)S(=O)(=O)c2ccc(N)cc2)C(c2ccccc2)c2ccccc2)ccc1O`: in experiment [1], the 50% inhibitory concentration (IC50) was determined as 0.5 nM. For the same compound, the EC50 in experiment [2] was 14 nM; in experiment [3], 23 nM.
Compound `COC(=O)N(C)[C@H](Cc1ccccc1)C(=O)NCCCC[C@@H](CO)N(CC(C)C)S(=O)(=O)c1ccc(N)cc1` had a half-maximal inhibitory concentration (IC50) in experiment [1] of 6.5 nM. Further, the midpoint of the response in experiment [2], the EC50, lay at 1000 nM.
Compound `COC(=O)N[C@H](Cc1ccccc1)C(=O)NCCCC[C@@H](CO)N(CC(C)C)S(=O)(=O)c1ccc(N)cc1` returned a half-maximal inhibitory concentration (IC50) in experiment [1] of 12 nM. The compound further yielded an EC50 in experiment [2] of 2000 nM.
Take `CC(C)CN([C@H](CO)CCCCNC(=O)[C@@H](NC(=O)c1ccc[nH]1)C(c1ccccc1)c1ccccc1)S(=O)(=O)c1ccc(N)cc1`: in experiment [1], half-maximal inhibition (IC50) was put at 0.43 nM. The 50% effective concentration (EC50) in experiment [2] is 34 nM; in experiment [3], 51 nM.
In turn, `COC(=O)N[C@H](C(=O)NCCCC[C@@H](CO)N(CC(C)C)S(=O)(=O)c1ccc(N)cc1)C(c1ccccc1)c1ccccc1` [PPL-100] showed a half-inhibitory concentration (IC50) in experiment [1] of 0.5 nM. For the same compound, the EC50 in experiment [3] is 38 nM; in experiment [4] it was 19 nM.
For `COC(=O)N[C@H](Cc1ccccc1-c1ccccc1)C(=O)NCCCC[C@@H](CO)N(CC(C)C)S(=O)(=O)c1ccc(N)cc1`, the IC50 in experiment [1] came to 0.521 nM. The compound further gave a 50% effective concentration (EC50) in experiment [2] of 200 nM.
With `CC(C)CN([C@H](CO)CCCCNC(=O)[C@@H](NC(=O)c1ccc([N+](=O)[O-])c(O)c1)C(c1ccccc1)c1ccccc1)S(=O)(=O)c1ccc(N)cc1`, in experiment [1], the 50% inhibitory concentration (IC50) was 0.33 nM. The EC50 in experiment [2] came out at 16 nM; in experiment [3], 10 nM.
As to `CC(C)CN([C@H](CO)CCCCNC(=O)[C@@H](NC(=O)c1ccc(O)c([N+](=O)[O-])c1)C(c1ccccc1)c1ccccc1)S(=O)(=O)c1ccc(N)cc1`, in experiment [1], half-maximal inhibition (IC50) required 0.56 nM. For the same compound, the values for the EC50 in experiment [2] and in experiment [3] were 55 nM and 35 nM, respectively.
The compound `CC(C)CN([C@H](CO)CCCCNC(=O)[C@@H](NC(=O)c1ccccc1O)C(c1ccccc1)c1ccccc1)S(=O)(=O)c1ccc(N)cc1` came in with a half-maximal inhibitory concentration (IC50) in experiment [1] of 0.63 nM. Also, the EC50 worked out at 64 nM in experiment [2] and 134 nM in experiment [3].
Regarding `CC(C)CN([C@H](CO)CCCCNC(=O)[C@@H](NC(=O)OCc1cccnc1)C(c1ccccc1)c1ccccc1)S(=O)(=O)c1ccc(N)cc1`, in experiment [1], the 50% inhibitory concentration (IC50) stood at 0.48 nM. Also, the EC50 in experiment [2] and in experiment [3] was 18 nM in each case.
On to `CC(C)CN([C@H](CO)CCCCNC(=O)[C@@H](NC(=O)N1CCOCC1)C(c1ccccc1)c1ccccc1)S(=O)(=O)c1ccc(N)cc1`, for which, in experiment [1], half-maximal inhibition (IC50) was put at 0.51 nM. The same compound displayed an EC50 in experiment [2] of 78 nM.
The compound `COC(=O)N[C@@H](C(=O)NCCCC[C@@H](CO)N(CC(C)C)S(=O)(=O)c1ccc(N)cc1)c1ccccc1` had an IC50 in experiment [1] greater than 300 nM.
In experiment [1], `CC(C)CN([C@H](CO)CCCCNC(=O)[C@@H](NC(=O)N(C)C)C(c1ccccc1)c1ccccc1)S(=O)(=O)c1ccc(N)cc1` yielded an IC50 of 0.44 nM. Further, the values for the EC50 in experiment [2] and in experiment [3] were 62 nM and 56 nM, respectively.
`CC(C)CN([C@H](CO)CCCCNC(=O)[C@@H](NC(=O)c1cccnc1)C(c1ccccc1)c1ccccc1)S(=O)(=O)c1ccc(N)cc1` yielded a concentration for half-maximal inhibition (IC50) in experiment [1] of 0.68 nM. Moreover, the EC50 in experiment [2] was 39 nM; in experiment [3] it was 25 nM.

Source of the values: ChEMBL document CHEMBL1138097, “Lysine sulfonamides as novel HIV-protease inhibitors: Nepsilon-acyl aromatic alpha-amino acids” (Bioorg Med Chem Lett, 2006).
